Among the data in PubChem BioAssay AID743061 (The Scripps Research Institute Molecular Screening Center, 2013) are inhibition values, retold here.

What is called inhibition is the drop in the measured response relative to a control, in per cent.

This experiment deals with Methionine--tRNA ligase, mitochondrial (Homo sapiens) (UniProt Q96GW9). Description: human mtMetRS tRNA charging inhibition – biochemical, radioactivity, round 1, selectivity assay for T. brucei MetRS inhibitor project, late-stage follow-up (AID 743061).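 Also: 0% = DMSO with full reaction and 100% = DMSO wells lacking tRNA.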 The following applies: recombinant human mtMetRS, [3H]Met tRNA charging, at 1 µM, stronger effect = higher value. The method in brief: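 Material: Recombinant human mitochondrial methionyl-tRNA synthetase (MetRS) | Medium: pH 8.0 buffer, 2.5 mM ATP | Reagent: [3H]Met 240 nM plus bulk E. coli tRNA | Compound: 10 and 1 µM | Schedule: 15 min compound–enzyme preincubation, then 1 h reaction at room temperature | Measured by: Scintillation counts of TCA-precipitated charged tRNA on filters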
Consider `Cc1cccc(NC(=O)C2CC(=O)n3c(nc4ccccc43)N2)c1` (centres undefined), for which the inhibition amounted to 10.7%.

Regarding `O=C(NCc1nc2ccccc2[nH]1)C1=C[C@@H](c2csc3ccccc23)C[C@@H](OCCCCO)O1`, the inhibition was -15%.

Regarding `CCO[C@H]1OC(C(=O)NCc2nc3ccccc3[nH]2)=C[C@@H](c2ccc(Br)cc2)[C@@H]1CCCO`, the inhibition was -15%.

In the case of `O=C(NCc1nc2ccccc2[nH]1)C1=C[C@@H](C2CC2)C[C@@H](OCc2ccc(CO)cc2)O1`, the inhibition was -11.4%.

For the compound `COc1ccccc1NS(=O)(=O)c1cccc(NC(=O)Nc2ccccc2)c1`, the inhibition is -9.69%. For the compound `CCN(CC)C(=O)C(=O)c1cn(CC(=O)Nc2cccc(OC)c2)c2ccccc12`, the inhibition was found to be 10.6%. Regarding `CCN(CC)C(=O)C(=O)c1cn(CC(=O)N2CCCc3ccccc32)c2ccccc12`, the inhibition was -14.3%. For the compound `O=C(NCc1nc2ccccc2[nH]1)C1=C[C@@H](c2ccc(Br)cc2)C[C@@H](OCc2ccc(CO)cc2)O1`, the inhibition was -11.6%. With `O=C(CC(=O)Nc1cccc(Cl)c1)NN=Cc1ccccc1`, the inhibition is -18.3%.

For `CC(=O)c1c[nH]c(C(=O)NCc2cccc(C(F)(F)F)c2)c1`, the inhibition was -7.99%.

Take `O=C(NCc1nc2ccccc2[nH]1)C1=C[C@H](c2ccccc2)C[C@H](OCc2ccc(CO)cc2)O1`: the inhibition is -8.08%.

Take `CC(C)(C)[C@@H]1C=C(C(=O)NCc2nc3ccccc3[nH]2)O[C@H](OCc2ccc(CO)cc2)C1`: the inhibition was -10.6%. In the case of `COc1ccc(OCC(O)CNC(=O)Nc2ccc(Cl)cc2)cc1` (centres undefined) it was -6.26%. In the case of `O=C1[C@@H]2Cc3c([nH]c4ccccc34)C(c3cccc([N+](=O)[O-])c3)N2C(=O)CN1CCCO` (some centres undefined) it was -17.4%; in that of `COc1ccc(CNC(=O)CSc2nnc3c(n2)[nH]c2ccc(F)cc23)cc1`, -29.7%. The figure for `Cc1[nH]c2ccc(Br)cc2c(=O)c1CN1CCCCCC1` is -31.2%; for `O=C(NCCc1nc2ccccc2[nH]1)c1ccc(Cl)cc1` it is 5.42%; for `O=C(N/C(=C\c1cccnc1)c1nc2ccccc2[nH]1)c1cccc(Br)c1` it is -19.7%. For `CCN(C(=O)Cn1cc(C(=O)C(=O)N2CCOCC2)c2ccccc21)c1ccccc1`, the inhibition was -12.3%. The figure for `O=C(NCc1nc2ccccc2[nH]1)C1=C[C@H](c2ccc(Br)cc2)C[C@H](OCCCCO)O1` is -6.37%; for `CN1CC(=O)N2C(c3cccc([N+](=O)[O-])c3)c3[nH]c4ccccc4c3C[C@H]2C1=O` (some centres undefined) it is -17.1%. As to `Oc1c(Cl)cc(Cl)cc1CNc1nc2ccccc2[nH]1`, the inhibition is -0.2%. The figure for `CCN(CCc1nc2ccc(C)cc2[nH]1)C(=O)c1ccc2ncccc2c1` is -5.17%.

As to `CC(CC(=O)Nc1cccc(Br)c1)=NNC(=O)c1ccc(O)cc1O`, the inhibition was -24.6%. In the case of `CN(CC(=O)Nc1ccc(Cl)cc1)C(=O)c1ccc(-n2cncn2)c([N+](=O)[O-])c1` it was -36.7%; in that of `O=C(CSC1CC(=O)N(c2cccc(Cl)c2)C1=O)Nc1ccc(Br)cc1` (centres undefined), -12.3%. The figure for `O=C(CSc1nnc2c(n1)[nH]c1ccc(Br)cc12)NCc1ccccc1` is -0.52%; for `CC(=O)c1ccc(N2CCN(C(=O)CCCn3c(=O)[nH]c4ccc(Br)cc4c3=O)CC2)cc1` it is -14.1%; for `CCOC(=O)N1CCC(Nc2c(Nc3ccc(F)cc3)c(=O)c2=O)CC1` it is -8.53%. For the compound `O=C(NNC(=O)c1ccc(-n2cncn2)c([N+](=O)[O-])c1)c1ccc(Cl)cc1`, the inhibition was -30.3%. In the case of `CN(Cc1cc(Cl)cc(Cl)c1)[C@H]1C[C@H]2c3[nH]c4ccccc4c3CCN2C(=O)[C@H]1CO` it was 14%.

For `O=C(CN1CCSC1=NCc1ccccc1)c1ccc(Cl)c(Cl)c1`, the inhibition is -25.1%. The figure for `O=C(NCCc1nc2ccccc2[nH]1)c1ccc(Cl)cc1Cl` is 16.4%; for `CC(=O)N(CCc1ccccc1)C1CC(=O)N(c2ccc(Br)cc2)C1=O` (centres undefined) it is -17.2%.
